We go through three proteins from ChEMBL document CHEMBL1667743, “Functional in vivo imaging of cysteine cathepsin activity in murine model of inflammation” (Bioorg Med Chem, 2011).

Substrate in data set [1]: CC(C)(C)OC(=O)NCC[C@H](NC(=O)[C@H](CC1CCCCC1)NC(=O)N1CCOCC1)C(=O)NCCNC(=O)OCC1c2ccccc2-c2ccccc21
Description: (§1) Activity at recombinant cathepsin L. Summed up: (§2)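 Active-site-titrated (E-64) recombinant human cathepsins B, L, S and in-house cathepsin K, 10 nM final in pH 6.5 acetate/HEPES buffer with 300 mM NaCl, 0.001% Pluronic and L-cysteine; DMSO-dissolved Cy7/BHQ-3 quenched substrate 0.8–40 µM final (DMSO ≤1%); fluorescence read at 25 °C (λex 710, λem 767 nm); steady-state data fitted by non-linear least squares to Michaelis–Menten with substrate inhibition.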

Substrate in data set [2]: CCN(CC)c1ccc2nc3ccc(/N=N/c4ccc(N(C)CCCC(=O)NCCNC(=O)[C@H](CCNC(=O)CCCCCN5/C(=C\C=C\C=C\C=C\C6N(CC)c7ccc(S(=O)(=O)O)cc7C6(C)C)C(C)(C)c6cc(S(=O)(=O)[O-])ccc65)NC(=O)[C@H](CC5CCCCC5)NC(=O)N5CCOCC5)cc4)cc3[n+](-c3ccccc3)c2c1
Described as §1. Summed up:
as §2

Substrate in data set [3]: CC(C)(C)OC(=O)NCC[C@H](NC(=O)[C@H](CC1CCCCC1)NC(=O)N1CCOCC1)C(=O)NCCNC(=O)OCC1c2ccccc2-c2ccccc21
Briefly: (§3) Ratio of Kcat/Km for recombinant cathepsin L. Summed up: as §2

Substrate in data set [4]: CCN(CC)c1ccc2nc3ccc(/N=N/c4ccc(N(C)CCCC(=O)NCCNC(=O)[C@H](CCNC(=O)CCCCCN5/C(=C\C=C\C=C\C=C\C6N(CC)c7ccc(S(=O)(=O)O)cc7C6(C)C)C(C)(C)c6cc(S(=O)(=O)[O-])ccc65)NC(=O)[C@H](CC5CCCCC5)NC(=O)N5CCOCC5)cc4)cc3[n+](-c3ccccc3)c2c1
The data set is described as §3. In short, it runs like this: as §2

Substrate in data set [5]: CC(C)(C)OC(=O)NCC[C@H](NC(=O)[C@H](CC1CCCCC1)NC(=O)N1CCOCC1)C(=O)NCCNC(=O)OCC1c2ccccc2-c2ccccc21
Description: (§4) Activity at recombinant cathepsin S. Summed up:
as §2

Substrate in data set [6]: CCN(CC)c1ccc2nc3ccc(/N=N/c4ccc(N(C)CCCC(=O)NCCNC(=O)[C@H](CCNC(=O)CCCCCN5/C(=C\C=C\C=C\C=C\C6N(CC)c7ccc(S(=O)(=O)O)cc7C6(C)C)C(C)(C)c6cc(S(=O)(=O)[O-])ccc65)NC(=O)[C@H](CC5CCCCC5)NC(=O)N5CCOCC5)cc4)cc3[n+](-c3ccccc3)c2c1
The description is as §4. In short, it runs like this:
as §2

Substrate in data set [7]: CC(C)(C)OC(=O)NCC[C@H](NC(=O)[C@H](CC1CCCCC1)NC(=O)N1CCOCC1)C(=O)NCCNC(=O)OCC1c2ccccc2-c2ccccc21
Briefly: (§5) Ratio of Kcat/Km for recombinant cathepsin S. In short, it runs like this:
as §2

Substrate in data set [8]: CCN(CC)c1ccc2nc3ccc(/N=N/c4ccc(N(C)CCCC(=O)NCCNC(=O)[C@H](CCNC(=O)CCCCCN5/C(=C\C=C\C=C\C=C\C6N(CC)c7ccc(S(=O)(=O)O)cc7C6(C)C)C(C)(C)c6cc(S(=O)(=O)[O-])ccc65)NC(=O)[C@H](CC5CCCCC5)NC(=O)N5CCOCC5)cc4)cc3[n+](-c3ccccc3)c2c1
The description is as §5. In short, it runs like this: as §2

Substrate in data set [9]: CC(C)(C)OC(=O)NCC[C@H](NC(=O)[C@H](CC1CCCCC1)NC(=O)N1CCOCC1)C(=O)NCCNC(=O)OCC1c2ccccc2-c2ccccc21
Briefly: Activity at recombinant cathepsin K. Summed up:
as §2

Substrate in data set [10]: CC(C)(C)OC(=O)NCC[C@H](NC(=O)[C@H](CC1CCCCC1)NC(=O)N1CCOCC1)C(=O)NCCNC(=O)OCC1c2ccccc2-c2ccccc21
Description: Ratio of Kcat/Km for recombinant cathepsin K. Summed up: as §2

B1: Procathepsin L (Homo sapiens), P07711 (protein)
chain: MNPTLILAAFCLGIASATLTFDHSLEAQWTKWKAMHNRLYGMNEEGWRRAVWEKNMKMIELHNQEYREGKHSFTMAMNAFGDMTSEEFRQVMNGFQNRKPRKGKVFQEPLFYEAPRSVDWREKGYVTPVKNQGQCGSCWAFSATGALEGQMFRKTGRLISLSEQNLVDCSGPQGNEGCNGGLMDYAFQYVQDNGGLDSEESYPYEATEESCKYNPKYSVANDTGFVDIPKQEKALMKAVATVGPISVAIDAGHESFLFYKEGIYFEPDCSSEDMDHGVLVVGYGFESTESDNNKYWLVKNSWGEEWGMGGYVKMAKDRRNHCGIASAASYPTV
As to B1, the values for the Km in [1] and in [2] were 840 µM and 280 µM, respectively. Moreover, the figures for the kcat/Km in [3] and in data set [4] were 7070 M⁻¹ s⁻¹ and 187 M⁻¹ s⁻¹, respectively.

B2: Cathepsin S (Homo sapiens), P25774 (protein)
chain: MKRLVCVLLVCSSAVAQLHKDPTLDHHWHLWKKTYGKQYKEKNEEAVRRLIWEKNLKFVMLHNLEHSMGMHSYDLGMNHLGDMTSEEVMSLMSSLRVPSQWQRNITYKSNPNRILPDSVDWREKGCVTEVKYQGSCGACWAFSAVGALEAQLKLKTGKLVSLSAQNLVDCSTEKYGNKGCNGGFMTTAFQYIIDNKGIDSDASYPYKAMDQKCQYDSKYRAATCSKYTELPYGREDVLKEAVANKGPVSVGVDARHPSFFLYRSGVYYEPSCTQNVNHGVLVVGYGDLNGKEYWLVKNSWGHNFGEEGYIRMARNKGNHCGIASFPSYPEI
For B2, the results for the Km in [5] and in data set [6] were 1.3 µM and 25 µM, respectively. For the same protein, the kcat/Km (in general, the second-order rate constant that governs catalysis at low substrate concentration) was 15100 M⁻¹ s⁻¹ in data set [7] and 14200 M⁻¹ s⁻¹ in [8].

B3: Cathepsin K (Homo sapiens), P43235 (protein)
chain: MWGLKVLLLPVVSFALYPEEILDTHWELWKKTHRKQYNNKVDEISRRLIWEKNLKYISIHNLEASLGVHTYELAMNHLGDMTSEEVVQKMTGLKVPLSHSRSNDTLYIPEWEGRAPDSVDYRKKGYVTPVKNQGQCGSCWAFSSVGALEGQLKKKTGKLLNLSPQNLVDCVSENDGCGGGYMTNAFQYVQKNRGIDSEDAYPYVGQEESCMYNPTGKAAKCRGYREIPEGNEKALKRAVARVGPVSVAIDASLTSFQFYSKGVYYDESCNSDNLNHAVLAVGYGIQKGNKHWIIKNSWGENWGNKGYILMARNKNNACGIANLASFPKM
On to B3, for which the Km – broadly, the concentration of substrate that gives half-maximal velocity – in [9] worked out at 89 µM. Besides, the kcat/Km in data set [10] came to 187 M⁻¹ s⁻¹.
